Results: the RNAGym collection of RNA variant scans (doi:10.1126/science.aae0568)
This sample holds only a part of the variants without activity.

B1: tRNA (parent)
chain: GUUCCGUUGGCGUAAUGGUAACGCGUCUCCCUCCUAAGGAGAAGACUGCGGGUUCGAGUCCCGUACGGAACG

Variants of: B1
Assay: yeast fitness relative to wild type (ratio to wild type); higher = fitter; tRNA-Arg(CCU), competitive growth, 37 C, YPD
How it was run: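 Start and end populations of a pooled competition were compared by 100-nucleotide paired-end sequencing of gene amplicons. The Saccharomyces cerevisiae strains carried tRNA-Arg(CCU) gene variants at the native genomic locus, synthesised with a 3% per-site mutation rate at 69 sites, and competed in YPD at 37°C for 24 hours in six parallel replicates. Darwinian fitness relative to wild type was based on the change in genotype frequencies. Genotypes required ≥ 100 starting reads, and estimates < 0.5 were set to 0.5.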

Variant	yeast fitness
U2A C30U	0.812
U2A A45C A65C	0.764
U2A A45C A65U	0.624
U2A C11U G48C	≤ 0.5
U2A C11G A21G A37G	≤ 0.5
U2A A65G	0.938
U2A A65U	0.812
U2A U3G C11A U16C C22G A57C C62A	0.572
U2A G6C U16C C24U A36G	≤ 0.5
U2A C11U C29G A37C A42U A57G G67A	≤ 0.5
U2A C24G A42U	0.812
U2A G44C C46A G56C	≤ 0.5
U2A G6C G52A	≤ 0.5
U2A G9A A37G U47C A65C	≤ 0.5
U2A G9A C11U A40U A42C A45G G50C C61U C66U	≤ 0.5
U2A C34G A37U A40U C66U	≤ 0.5
U2A C4U G44C C61A	≤ 0.5
U2A G6C U7C C30A G44A C66A	0.576
U2A C60U A65U A70U	≤ 0.5
U2A C29U	0.884
U2A C11U U19G C55U	0.571
U2A C5G C24U C30G	≤ 0.5
U2A G52C	0.65
U2A C33G G51C C66G G67A A69C	≤ 0.5

Variant	yeast fitness
U2A C31G G39C C49U C60G	≤ 0.5
U2A G18A C24A U28A U32C C60A	≤ 0.5
U2A C60A	0.645
U2A C30U U32A C62G	≤ 0.5
U2A C5G A14G C30G C46U C66A A70U	≤ 0.5
U2A C11A G38C C60A	0.582
U2A C5A G50A	≤ 0.5
U2A C4G	0.838
U2A G38C A69U	≤ 0.5
U2A C5A C33U A57G C66G	≤ 0.5
U2A U3C G6A G39A	≤ 0.5
U2A G23A C29G A69U	0.643
U2A C5G U53A C66U	≤ 0.5
U2A C4A C22A C55U	≤ 0.5
U2A C24U C30U C34U G52A C61A	≤ 0.5
U2A C27A C60U U64C A69G	≤ 0.5
U2A C22U A43U	0.533
U2A A45U C62G	≤ 0.5
U2A C5U G23A A37G	0.689
U2A C24A A45G	0.568
U2A G48C G52C A57C G58A	≤ 0.5
U2A G6A C11G C49U G58C A69U	≤ 0.5
U2A U7G C24G C29A A43U U53A A57U A65U	≤ 0.5
U2A C24A	0.662

Variant	yeast fitness
U2A C24A A36G A45G	≤ 0.5
U2A C5G U8A C24U C61G C66U A69U	≤ 0.5
U2A C34G A40C C46G	0.516
U2A U3A	0.809
U2A U3C	0.931
U2A C5U A21U C30G A70U	≤ 0.5
U2A C4G G56A G58A A65C	≤ 0.5
U2A C24G A43U C46U A57G	≤ 0.5
U2A C27U C34A	≤ 0.5
U2A C46G	0.829
U2A C4U U8G C55G G68A	≤ 0.5
U2A C66U A70C	0.641
U2A C34U	0.743
U2A C11A C31U	≤ 0.5
U2A C4A C46G G52A A70U	≤ 0.5
U2A A70C	1
U2A C4U U28A C30U C60G C66G	≤ 0.5
U2A C5U C24U U54C G58A	0.569
U2A C5G C66U	0.657
U2A G12U C55U	≤ 0.5
U2A C33A C55A G63A	0.513
U2A U7G C27U G39C C60A	≤ 0.5
U2A C11U G23C C27A A69U	≤ 0.5
U2A G67A	0.844

Variant	yeast fitness
U2A G67C	0.792
U2A C5G C24U C30G C49U	≤ 0.5
U2A C5A C29U C62U A70U	≤ 0.5
U2A C11G G17A A20U C33G G38C A70G	≤ 0.5
U2A G18A G23C A45U	0.573
U2A C24U A42C C62G	≤ 0.5
U2A C29G U47G C49G U54G	≤ 0.5
U2A G25A C31G G39C C49U C60G	≤ 0.5
U2A C22U A40C	0.631
U2A G56C A57G G68U	≤ 0.5
U2A G9A U13A C24A A45C	0.536
U2A C4A C34A A43C C46U	≤ 0.5
U2A C24G G63C G67C A69U	≤ 0.5
U2A G17C A57C G63C C66U	≤ 0.5
U2A U7A C27U C46G	≤ 0.5
U2A U3G C5U C29G C30G C46G	≤ 0.5
U2A C22A A65C	≤ 0.5
U2A C22A A65U	≤ 0.5
U2A C33A C55G A69C	≤ 0.5
U2A C5A	0.611
U2A G23A C29G C55U	≤ 0.5
U2A C30U G44C G51A C61U	≤ 0.5
U2A C33A C34U G56A A69C	≤ 0.5
U2A A42G A43G G50A	0.541

Variant	yeast fitness
U2A A45C A70C	0.758
U2A U3A U26A A57U C62G C66U	≤ 0.5
U2A C11G A21G	0.567
U2A C11G U47A G48A C66U A70U	≤ 0.5
U2A G58A	0.838
U2A G9A U13A C24A A45C U64A	0.537
U2A G6A C11G C49U G58C	≤ 0.5
U2A C24G G63A	0.551
U2A C5G C11G U19C A20G	≤ 0.5
U2A G25A A40C A65C	≤ 0.5
U2A G9A A45C	0.682
U2A G18A C22A C24G A43G C49G	0.634
U2A C31G U32G	0.526
U2A C24G G25A C61G G67C G68A	≤ 0.5
U2A G12U G23A A36G G39A	0.584
U2A G23A C29G A45U C60G C61U A69G	≤ 0.5
U2A U8A C33U A43U A57G	≤ 0.5
U2A C5A C46U G50C	≤ 0.5
U2A C46A G51C	0.599
U2A U7C G17C C29A A45U U59C	0.902
U2A G25A A69G	0.576
U2A C11U A70C	0.587
U2A G6A C11G A42U A65G C66G G68A	≤ 0.5
U2A G12A	0.886

Variant	yeast fitness
U2A C5G A14U U19A G23C C29A C66A	≤ 0.5
U2A C11G C30A A57G	≤ 0.5
U2A C30U C46A U54A A57G	≤ 0.5
U2A C60G G63C	≤ 0.5
U2A C66A	0.704
U2A C22U U32A A65G	≤ 0.5
U2A C31G A65U A69C	≤ 0.5
U2A C46A A70C	0.705
U2A C11G C49A C60U G68C	0.608
U2A G17C C46U	≤ 0.5
U2A C27G A36G	≤ 0.5
U2A C24G U32A G58C G63C	≤ 0.5
U2A C29A A45U	0.542
U2A U7C G25A A36C C60A C62G	0.524
U2A G44A C46U	0.621
U2A C24U C30U C34U G52A	≤ 0.5
U2A C27G A37C C55U C62G C66G	≤ 0.5
U2A G23C G58A	≤ 0.5
U2A U7C G25A A36U C60A C62G	0.58
U2A C4U U28A C30U A57G	0.688
U2A G6A U7C A15C C29G C33U	≤ 0.5
U2A C11U G23C C27A G50U	≤ 0.5
U2A C4G A42G A45U C66U	≤ 0.5
U2A C31G C49U G51A G63A	≤ 0.5

Variant	yeast fitness
U2A C5U C24U C34U A40C	≤ 0.5
U2A C5G A42U	≤ 0.5
U2A C5G A42G	0.541
U2A C66U G67A	0.601
U2A C5A C30U A69U	≤ 0.5
U2A C11A A14G C29U A65C	0.568
U2A U3G G18A A20C C49U C55U	≤ 0.5
U2A C5A U64C	0.595
U2A C5U G48A	0.611
U2A C33U	0.636
U2A C33A	0.721
U2A C5G U8A C61A	≤ 0.5
U2A G18A C30G U35C	≤ 0.5
U2A G10A C49A U53C C62G	≤ 0.5
U2A C5A G9C U16C G25C A65C	≤ 0.5
U2A G9C A14C C34U A65U	≤ 0.5
U2A G12C C29U C33G	≤ 0.5
U2A G10A U26A C66U	≤ 0.5
U2A C24U C30U C34U G52A C66G	≤ 0.5
U2A C24A A42U	≤ 0.5
U2A U8A C11G U54A	≤ 0.5
U2A G17C C46U G67C	≤ 0.5
U2A C22G G63A	0.568
